How the values were obtained:
[1] = system: adults with refractory solid tumors or lymphoma; conditions: monotherapy phase I trial; cited from earlier work
[2] = system: patients with advanced solid tumors; conditions: cited from earlier work
[3] = APG-1387 monotherapy phase I trial: plasma pharmacokinetics; type: in vivo, human
[4] = system: NK cell (CD3, −CD16+, and CD56+) populations; experiment: Combination trial: peripheral blood lymphocyte subsets by flow cytometry; type: in vivo, human
Method in brief: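 Combination regimen: toripalimab 240 mg i.v. Q3W plus test compound i.v., either 20–30 mg on D1/8 (3+3 stage) or 45 mg on D1/8/15 (second stage). Peripheral blood (3 ml) was drawn on C1D1, C2D1, C3D1 and at end of treatment. Lymphocyte subsets were analysed by flow cytometry. Post-dose cell proportions were divided by each subject's baseline.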

[5] = system: IFN-γ, IL-12/IL-23p40, IL-5, and IL-6; experiment: Combination trial: plasma cytokines; type: in vivo, human; conditions: 4 and 24 h after APG-1387 dosing, 16 subjects
Method in brief: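 Combination regimen: toripalimab 240 mg i.v. Q3W with the test compound i.v. weekly on D1/8 or D1/8/15. Plasma was collected on C1D1 pre-dose, at 4 and 24 h after the first test compound dose, and on C2D1 and C3D1 before toripalimab. Cytokines were measured by Meso Scale Discovery assay. Post-dose IFN-γ, IL-12, IL-5 and IL-6 were normalised to each subject's baseline.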

[6] = system: subjects with advanced solid tumors; experiment: APG-1387 monotherapy phase I trial: safety; type: in vivo, human
Method in brief: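 3+3 escalation of 0.3, 0.6, 4.0, 7.0, 12, 20, 30 and 45 mg, given as 30-min i.v. infusion on D1/8/15 with a 1-week rest per 28-day cycle. Safety was monitored by vitals, examination, haematology, biochemistry, thyroid, coagulation and ECG. AEs were graded by CTCAE 4.0 from consent to 90 days after last dose. DLTs were predefined drug-related grade ≥3–4 toxicities in cycle 1. MTD was the level below that with DLTs in ≥2 of 6 subjects.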

[7] = system: advanced solid tumors; experiment: APG-1387 monotherapy phase I trial: antitumor activity; type: in vivo, human
[8] = 28 participants, 30- and 45-mg groups

## CC[C@H](NC(=O)[C@H](C)NC)C(=O)N1C[C@@H](O)C[C@H]1Cc1c(-c2[nH]c3cc(F)ccc3c2C[C@@H]2C[C@H](O)CN2C(=O)[C@H](CC)NC(=O)[C@H](C)NC)[nH]c2cc(F)ccc12 [birinapant]
[1]
  CR or PR: no participant had a CR or PR
  Subjects with best response of SD: 28%

## CN[C@@H](C)C(=O)N[C@H](C(=O)N1CCC[C@H]1c1nc(C(=O)c2ccc(F)cc2)cs1)C1CCCCC1 [LCL161]
[2]; high doses of 1800, 2100, and 3000 mg
  Cytokine release syndrome (CRS): grade 3-4 cytokine release syndrome
[2]; monotherapy phase I trial
  CR or PR: no participant had a CR or PR
  Subjects with best response of SD: 19%

## CN[C@@H](C)C(=O)N[C@H]1CN(S(=O)(=O)c2cccc(S(=O)(=O)N3CC[C@H]4CC[C@@H](C(=O)NC(c5ccccc5)c5ccccc5)N4C(=O)[C@@H](NC(=O)[C@H](C)NC)C3)c2)CC[C@H]2CC[C@@H](C(=O)NC(c3ccccc3)c3ccccc3)N2C1=O [APG-1387]
[3]; 0.3-45 mg
  Increase of Cmax and AUC0-t with dose: approximately dose-proportional
[3]; QW dosing schedule
  Accumulation after multiple dosing: No significant accumulation
[3]; range across doses
  Mean rate of clearance: 15.9 to 60.7 L/h
  Mean steady-state volume of distribution (Vss): 10.1 to 60.1 L
  Mean terminal half-life: 44.5 to 672 min
[3]; range across doses, QW i.v. infusion 30 min
  Median time to maximum plasma concentration (Cmax): 0.25 to 0.50 h
[4]; 45-mg dose of APG-1387, combination trial
  NK cell populations in peripheral blood: increased
[4]; low doses of APG-1387, combination trial
  NK cell populations in peripheral blood: did not change significantly
[5]
  Plasma levels of IFN-γ, IL-12/IL-23p40, IL-5, and IL-6: significantly increased
[6]; 0.3-45 mg i.v. D1/8/15 of 28-day cycle, 28 subjects
  Dose-limiting toxicities (DLT): no DLT occurred
[6]; 28 participants
  Subjects with TRAEs: 21.4%
[6]; 28 participants, 20-mg group
  TRAE pruritus: 3.6%
[6]; [8]
  TRAE elevated ALT: 7.1%
  TRAE elevated AST: 7.1%
[6]; 28 participants, 45-mg group
  TRAE asthenia: 3.6%
[6]; 28 participants, all in 45-mg group
  TRAE facial-nerve disorder: 10.7%
[6]; 28 subjects
  Participants with grade ≥3 TRAE (ALT elevation): 3.6%
[6]; all doses, n = 28
  Any TRAE, All grade: 6 (21·4) n (%)
  Any TRAE, Grade ≥3: 1 (3·6) n (%)
  TRAE Alanine aminotransferase elevation, All grade: 2 (7·1) n (%)
  TRAE Alanine aminotransferase elevation, Grade ≥3: 1 (3·6) n (%)
  TRAE Amylase elevation, All grade: 0 (0) n (%)
  TRAE Amylase elevation, Grade ≥3: 0 (0) n (%)
  TRAE Aspartate aminotransferase elevation, All grade: 2 (7·1) n (%)
  TRAE Aspartate aminotransferase elevation, Grade ≥3: 0 (0) n (%)
  TRAE Asthenia, All grade: 1 (3·6) n (%)
  TRAE Asthenia, Grade ≥3: 0 (0) n (%)
  TRAE Blood creatinine elevation, All grade: 0 (0) n (%)
  TRAE Blood creatinine elevation, Grade ≥3: 0 (0) n (%)
  TRAE Decreased appetite, All grade: 0 (0) n (%)
  TRAE Decreased appetite, Grade ≥3: 0 (0) n (%)
  TRAE Facial-nerve disorder, All grade: 3 (10·7) n (%)
  TRAE Facial-nerve disorder, Grade ≥3: 0 (0) n (%)
  TRAE Headache, All grade: 0 (0) n (%)
  TRAE Headache, Grade ≥3: 0 (0) n (%)
  TRAE Hypoesthesia, All grade: 0 (0) n (%)
  TRAE Hypoesthesia, Grade ≥3: 0 (0) n (%)
  TRAE Hypogeusia, All grade: 0 (0) n (%)
  TRAE Hypogeusia, Grade ≥3: 0 (0) n (%)
  TRAE Hypothyroidism, All grade: 0 (0) n (%)
  TRAE Hypothyroidism, Grade ≥3: 0 (0) n (%)
  TRAE Immune-mediated pancreatitis, All grade: 0 (0) n (%)
  TRAE Immune-mediated pancreatitis, Grade ≥3: 0 (0) n (%)
  TRAE Infusion site reaction, All grade: 0 (0) n (%)
  TRAE Infusion site reaction, Grade ≥3: 0 (0) n (%)
  TRAE Leukopenia, All grade: 0 (0) n (%)
  TRAE Leukopenia, Grade ≥3: 0 (0) n (%)
  TRAE Lipase elevation, All grade: 0 (0) n (%)
  TRAE Lipase elevation, Grade ≥3: 0 (0) n (%)
  TRAE Platelet count decrease, All grade: 0 (0) n (%)
  TRAE Platelet count decrease, Grade ≥3: 0 (0) n (%)
  TRAE Pruritus, All grade: 1 (3·6) n (%)
  TRAE Pruritus, Grade ≥3: 0 (0) n (%)
  TRAE Rash, All grade: 0 (0) n (%)
  TRAE Rash, Grade ≥3: 0 (0) n (%)
[6]; doses up to 45 mg
  Maximum tolerated dose (MTD): not reached
[6]; safety population, 28 participants
  Subjects with treatment-emergent adverse events: 89.3%
[7]; 23 participants
  Disease control rate (DCR): 21.7%
[7]; n 23
  Best overall response: Complete response: 0 (0) n (%)
  Best overall response: Partial response: 0 (0) n (%)
  Best overall response: Progressive disease: 18 (78·3) n (%)
  Best overall response: Stable disease: 5 (21·7) n (%)
  Disease control rate: 5 (21·7) n (%)
  Objective response rate: 0 (0) n (%)
[7]; one individual with CRC, 20-mg group
  Duration of SD with tumor reduction: 16 weeks
